Data from publication PMC7833734 (Oncoimmunology, 2021).

Assays:
[1] = system: neoantigen-reactive CD8+ T-cell clones; test: IFNγ ELISpot assay of neoantigen-reactive CD8+ T-cell clones; format: cell-based, human; conditions: T2-A24 pulsed with 20 µM peptide, 24 h 37°C
In short: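 Clones came from single tetramer-positive CD8+ cells sorted and expanded with irradiated allogeneic feeders, 5 μg/mL PHA and 100 IU/mL IL-2. T2-A24 cells were pre-incubated with 20 µM mutant or WT peptide for 2 h at 25°C. Spots were detected with 2 µg/mL biotinylated anti-IFNγ, streptavidin-HRP and AEC substrate.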

[2] = system: naive CD8+ T cells derived from HD-PBMCs; format: cell-based, human; conditions: for CD8+ T-cell induction by AKF9 variants, in words: seven HD-PBMCs, cocktail of AKF9 variants along with the WT, tetramer staining; for immunogenicity (CD8+ T-cell induction), in words: six HD-PBMCs, cocktail of four natural HLA-A24 neoantigens
HLA-A24 on T2-A24 cells = test: Peptide-HLA class I stability assay; format: binding, human; conditions: peptide 0.3 to 3 µM
In short: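 TAP-deficient T2-A24 cells were pre-cultured overnight at 25°C. Cells were pulsed with mutant or WT peptide (0.3–3 µM) for 1 h at 25°C, then 3 h at 37°C. Surface HLA-A24 was stained with anti-HLA-A24 (C7709A2) and goat anti-mouse IgG-FITC, then read by flow cytometry. ΔMFI = MFI with peptide minus MFI without. Known HLA-A24 binder and non-binder peptides were controls. Comparison at 1 µM, SEM (n = 3), two-tailed t-test.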

| Sequence | CD8+ T-cell induction by AKF9 variants, in words [2] | immunogenicity (CD8+ T-cell induction), in words [2] | other results |
| --- | --- | --- | --- |
| AYLEAIHNF [ANF9] | – | – | recognition by ADF9-reactive CD8+ T-cell clones (D1-D5), IFNγ ELISpot [1]: three of the five clones |
| AYLEAIHYF [AYF9] | increased the frequency | – | – |
| TLPEEFHEF [TEF9] | – | immunogenic | effect of the mutation on pHLA I stability versus wild-type peptide (HLA-A24 on T2-A24 cells): increased |
| AYLEAIHDF [ADF9] | increased the frequency | – | – |
| AYLEAIHHF [AHF9] | increased the frequency | – | – |
| AYLEAIHKF [AKF9] | increased the frequency | immunogenic | number of HDs with CD8+ T-cell response ([2]; of six HD-PBMCs, response = ≥ 4-fold increase with ≥ 0.1% tetramer+ CD8+ cells): three; effect of the mutation on pHLA I stability versus wild-type peptide (HLA-A24 on T2-A24 cells): unaltered |
| HYAALRELI [HI9] | – | failed to induce T-cell responses | – |
| VYVAKLHDI [VYI9] | – | failed to induce T-cell responses | – |
